A short description of assay [1]: inhibitors of TNFa-induced NFkB p65 translocation, primary screen, imaging, HUVEC, MLSMR starter and 10KST1 sets (AID 438;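 active = inhibition above 20% together with a positive visual image hit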;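 note: compound added about 3h40 before a 20 min TNFalpha stimulation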;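 for inhibition: signal is the nuclear over cytoplasmic p65 intensity ratio per well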). Particulars: HUVEC TNFa-induced p65 nuclear translocation; cell count: measured here: nuclei count (cytotoxicity indicator), at 2.08 µM; inhibition: at 2 µM, stronger effect = higher value, 0% TNFa-plus-vehicle, 100% no-TNFa wells.
Assay [2] is described as follows: endothelial E-selectin expression blockers – imaging, HUVEC, immunofluorescence, MLSMR starter and 10KST1 sets, primary screen (AID 487).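 For inhibition: signal is fraction of cell area covered by stained E-selectin grains.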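 For nuclei count: 100% = median nuclei count of all wells on the same plate.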 As to conditions: HUVEC TNFalpha-induced E-selectin immunofluorescence imaging, at 2 µM; inhibition: stronger effect = higher value; nuclei count: measured here: cell number, toxicity.
A short description of assay [3]: Primary imaging screen for DUSP6 inhibitors that restore phospho-Erk in transfected HeLa cells, chemical complementation (AID 609;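 active = compounds giving at least 50% inhibition in the cell-based MKP-3 phosphatase rescue imaging test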;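 for inhibition: phospho-Erk level distribution per well compared with pooled transfected vehicle control wells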). Particulars: HeLa MKP-3 transfected, phospho-Erk imaging KS statistic, at 10 µM, cells stimulated with TPA for 15 min.
Assay [4] addresses Dual specificity protein phosphatase 6 (Homo sapiens) (UniProt Q16828). Described as above. As to conditions: HeLa MKP-3 transfected, phospho-Erk imaging KS statistic; at 10 µM; stronger effect = higher value; cells stimulated with TPA for 15 min.
Assay [5] concerns the target Voltage-gated potassium channel subunit beta-2 (Rattus norvegicus) (UniProt P62483). The assay is described as follows: inhibitors of rat Kvbeta2 reductase activity – biochemical, NADPH fluorescence, primary screen (AID 622;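 active = fluorescence slope higher than the sample average by over 3 SD, cut at about -0.22 in these data, passing the limit was not always enough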;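 note: slope of raw intensity against log time taken from 70 to 1610 s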). Particulars: recombinant KvBeta, 4-cyanobenzaldehyde reduction, at 10 µM, stronger effect = higher value.
The target is the same in assay [6]. Nature of the assay: enhancers of rat Kvbeta2 NADPH turnover – biochemical, NADPH fluorescence, primary screen (AID 623;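 active = NADPH fluorescence slope more negative than the mean of all samples by about 3 SD, 99.7% confidence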;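 note: fluorescence intensity change per second fitted from 20 to 320 s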). As to conditions: Recombinant KvBeta, NADPH fluorescence decrease slope, 10 min; at 10 µM; stronger effect = lower value.
Assay [7] addresses Alpha-2C adrenergic receptor (Homo sapiens) (UniProt P18825). The assay is described as follows: compounds altering alpha2C-coupled GIRK flux – cell-based, HEK293 alpha2C/GIRK1/2, thallium flux, primary screen (AID 624;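 active = fluorescence slope after compound addition differing from the mean of all screened samples at 99.7% confidence, in either direction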;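 note: slope of fluorescence ratio to pre-addition baseline per second over 15 to 24 s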). Particulars: thallium flux BTC fluorescence, at 10 µM, actives lie on both sides.
The nature of assay [8]: inhibitors of larval lipid processing in zebrafish, primary screen, whole organism, PED6 fluorescence, gall bladder and intestine (AID 686;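 active = a full or partial loss of lipid-probe fluorescence in the fish gall bladder, intestine or both, judged by eye; inactive = no fluorescence loss, or compound toxic to the fish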;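 note: larvae 5 to 7 days old with five fish per well; signal comes from phospholipase A2 cleavage of quenched PED6 carried via bile; overnight exposure to compound and PED6 before scoring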). As to conditions: Zebrafish larvae PED6 lipid processing, fluorescence scoring; screened at 20 µM (by protocol). In short, it runs like this:
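Doses: 20 µM single dose. Test system: live zebrafish larvae aged 5-7 days, whole organism. Quantity: five larvae per well. Measured by: By-eye fluorescence microscopy. Reagent: ingested quenched lipid PED6 at 100 nM. Read-out: visual per-well fluorescence inhibition score. Times: overnight exposure of larvae to compound plus PED6.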

Assay [9] can be described thus: loss of swimming-algae plug formation – whole organism, Chlamydomonas reinhardtii, WT vs cilia-less mutant, absorbance, 96-well, primary screen (AID 463189;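 active = inhibition at or above 50% relative to wild type and mutant plate controls; inactive = inhibition below 50%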;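 note: 0% = wild type cc124 cells in DMSO and 100% = ciliumless bld1 mutant cells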). Particulars: Chlamydomonas reinhardtii gravitaxis, OD600 absorbance, 2 days; at 10 µM; stronger effect = higher value.
Setting [10] is: measured here: cell density z-score.
Setting [11] is: measured here: nuclear c-Myc green intensity z-score.
The mark [12] stands for this setting: measured here: nuclear pErk red intensity z-score, stronger effect = higher value.

Active and inactive are the calls of the source.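 Rule for the calls, unless noted: active = visually confirmed hit in the image check and inhibition above 20%; inconclusive = visually confirmed hit but inhibition not above 20%; inactive = no visual hit in the image check.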

The inhibition is the drop in the measured response relative to a control, in per cent.

Chain of Alpha-2C adrenergic receptor (Homo sapiens) (P18825 whole entry, looked up): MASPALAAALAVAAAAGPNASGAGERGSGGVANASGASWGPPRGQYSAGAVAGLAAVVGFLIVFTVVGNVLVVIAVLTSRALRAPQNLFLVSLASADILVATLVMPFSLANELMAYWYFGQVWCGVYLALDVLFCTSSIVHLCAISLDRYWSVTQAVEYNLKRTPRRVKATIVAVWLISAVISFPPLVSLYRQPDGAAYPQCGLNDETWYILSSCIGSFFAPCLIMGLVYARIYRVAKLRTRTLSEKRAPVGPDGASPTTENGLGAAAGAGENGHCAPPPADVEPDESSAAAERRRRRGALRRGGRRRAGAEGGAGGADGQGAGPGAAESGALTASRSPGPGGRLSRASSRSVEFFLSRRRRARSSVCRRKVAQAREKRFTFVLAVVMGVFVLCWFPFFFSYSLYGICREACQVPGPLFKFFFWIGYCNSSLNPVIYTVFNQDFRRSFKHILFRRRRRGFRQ
Chain of Voltage-gated potassium channel subunit beta-2 (Rattus norvegicus) (P62483 whole entry, looked up): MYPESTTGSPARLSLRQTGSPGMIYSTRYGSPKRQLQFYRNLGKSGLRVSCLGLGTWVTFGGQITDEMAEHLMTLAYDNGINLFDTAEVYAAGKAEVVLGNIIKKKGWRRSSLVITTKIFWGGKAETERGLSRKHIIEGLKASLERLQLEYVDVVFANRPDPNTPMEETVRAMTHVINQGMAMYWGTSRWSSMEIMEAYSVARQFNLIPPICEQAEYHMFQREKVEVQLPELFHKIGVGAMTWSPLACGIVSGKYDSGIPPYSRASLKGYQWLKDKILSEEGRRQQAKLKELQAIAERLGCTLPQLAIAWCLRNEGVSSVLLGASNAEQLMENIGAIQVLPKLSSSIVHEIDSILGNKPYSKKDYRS
Chain of Dual specificity protein phosphatase 6 (Homo sapiens) (Q16828 whole entry, looked up): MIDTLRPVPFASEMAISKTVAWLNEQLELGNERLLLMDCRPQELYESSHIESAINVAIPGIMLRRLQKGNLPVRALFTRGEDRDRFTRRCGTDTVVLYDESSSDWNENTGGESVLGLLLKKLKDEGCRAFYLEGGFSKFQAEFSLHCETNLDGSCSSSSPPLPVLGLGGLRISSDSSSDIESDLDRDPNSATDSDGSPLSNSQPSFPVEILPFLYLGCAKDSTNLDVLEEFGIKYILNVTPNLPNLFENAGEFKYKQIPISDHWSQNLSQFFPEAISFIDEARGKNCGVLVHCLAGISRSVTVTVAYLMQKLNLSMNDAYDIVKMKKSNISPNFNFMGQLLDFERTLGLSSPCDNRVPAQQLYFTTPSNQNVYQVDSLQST

Consider `CCCOc1cccc(C2C(C(=O)c3ccc(C)o3)=C(O)C(=O)N2CCCN(C)C)c1` (centres undefined), for which the cell count in assay [1] was 432. Further, the inhibition is 3.5% (inactive) in assay [1], 48.5% (inactive) in [2], -11.9% (inactive) in assay [4] and -2.38% (inactive) in assay [9]. In [2], this molecule had a nuclei count of 77.5%. Besides, the z-score was -0.596 in assay [3] (setting [10]), -1.82 in assay [3] (setting [11]) and 0.0129 in assay [3] (setting [12]). The fluorescence slope in assay [5] is -0.45 (inactive). The NADPH fluorescence slope in assay [6] was -9.1e-06 (inactive). In addition, the slope in assay [7] was 0.00522 (inactive). In addition, the molecule was classed as inactive in assay [8].

With `Cc1nnc(SCc2nc3ccccc3[nH]2)s1`, the cell count in assay [1] stood at 417. Further, the inhibition is -9.9% (inactive) in [1], -178% (inactive) in assay [2], -5.89% (inactive) in [4] and 9.63% (inactive) in assay [9]. The molecule further displayed a nuclei count in [2] of 172%. In addition, the z-score in [3] (setting [10]) was 1.08; in [3] (setting [11]) it was -0.712; in assay [3] (setting [12]) it was -0.186. In addition, in assay [5], the fluorescence slope was -0.368 (inactive). Further, the NADPH fluorescence slope in assay [6] was -5.3e-05 (inactive). Moreover, the slope in assay [7] is 0.00478 (inactive). The molecule was called inactive in assay [8].

On to `COCc1cc(C)nc(SCC(=O)Nc2ccc(C)c(C)c2)c1C#N`, for which the cell count in assay [1] worked out at 618. For the same molecule, the inhibition in assay [1] was -2.6% (inactive); in [2], -92.9% (inactive); in assay [4] it was 5.65% (inactive); in assay [9], -8.23% (inactive). Besides, in [2], the nuclei count is 161%. The results for the z-score in assay [3] (setting [10]), in assay [3] (setting [11]) and in assay [3] (setting [12]) were -2.03, 0.714 and 1.02, respectively. Moreover, in [5], the fluorescence slope is -0.269 (inactive). For the same molecule, the NADPH fluorescence slope in assay [6] was -9.9e-06 (inactive). In assay [7], the slope is 0.00532 (inactive). In assay [8], the outcome was inactive.

`COc1cccc(-c2nnc3sc(-c4ccco4)nn23)c1`: the cell count in assay [1] is 467. Moreover, the inhibition was -4% (inactive) in [1], 3.6% (inactive) in assay [2], 8.31% (inactive) in assay [4] and 38.1% (inactive) in assay [9]. The molecule also gave a nuclei count in [2] of 105%. The z-score is 1.05 in assay [3] (setting [10]), -0.932 in assay [3] (setting [11]) and -0.641 in [3] (setting [12]). Besides, the fluorescence slope in assay [5] was -0.463 (inactive). Further, in assay [6], the NADPH fluorescence slope was 1.3e-05 (inactive). The slope in assay [7] was 0.00496 (inactive). In addition, in assay [8], the outcome was “active; weak signal in gallbladder and intestine”.

For the molecule `CSC1=C(C#N)C(c2ccc(C)s2)CC(=O)N1` (centres undefined), in assay [1], the cell count worked out at 411. For the same molecule, the inhibition in assay [1] was -0.1% (inactive); in assay [2], 13.9% (inactive); in assay [4], 13.2% (inactive); in assay [9] it was 24% (inactive). This molecule also registered a nuclei count in assay [2] of 63.5%. For the same molecule, the z-score in assay [3] (setting [10]) was 0.0106; in [3] (setting [11]), 2.55; in [3] (setting [12]), -0.606. Also, the fluorescence slope in [5] is -0.511 (inactive). For the same molecule, in assay [6], the NADPH fluorescence slope is -5e-05 (inactive). For the same molecule, the slope in assay [7] was 0.00472 (inactive). In addition, the outcome in [8] was inactive.

With `COc1ccc(-c2nnc3sc(COc4ccccc4)nn23)cc1`, the cell count in assay [1] came to 645. Besides, the inhibition was -8.4% (inactive) in assay [1], -95.8% (inactive) in [2], 4.72% (inactive) in assay [4] and 150% (active) in [9]. In [2], this molecule had a nuclei count of 154%. The z-score was -0.369 in assay [3] (setting [10]), -0.469 in assay [3] (setting [11]) and -1.07 in [3] (setting [12]). Moreover, in assay [5], the fluorescence slope is -0.445 (inactive). Also, the NADPH fluorescence slope in assay [6] was -0.000151 (inactive). Further, the slope in [7] is 0.00767 (inactive). Moreover, in assay [8], the molecule was called inactive.

Take `Cn1c(=O)c2c(nc(OCc3cccnc3)n2Cc2ccccc2)n(C)c1=O`: the cell count in [1] is 599. Moreover, the inhibition is 8.2% (inactive) in assay [1], 3.5% (inactive) in [2], -2.91% (inactive) in assay [4] and -5.51% (inactive) in assay [9]. The molecule further had a nuclei count in assay [2] of 138%. Also, the z-score is 1.08 in assay [3] (setting [10]), -0.258 in [3] (setting [11]) and 0.62 in assay [3] (setting [12]). The fluorescence slope in assay [5] was -0.517 (inactive). For the same molecule, the NADPH fluorescence slope in [6] was -0.000111 (inactive). In addition, the slope in [7] is 0.00473 (inactive). Moreover, the molecule was called inactive in [8].

On to `CCN(CC)CCCn1c(C)cc2c(c1=O)C(c1ccccc1)C(C#N)=C(N)O2` (centres undefined), for which the cell count in assay [1] worked out at 417. The inhibition is 11.8% (inactive) in assay [1], -54.2% (inactive) in assay [2], 0.671% (inactive) in assay [4] and -1.93% (inactive) in assay [9]. In assay [2], this molecule registered a nuclei count of 140%. The z-score was -0.637 in assay [3] (setting [10]), 0.212 in assay [3] (setting [11]) and 1.28 in [3] (setting [12]). Moreover, the fluorescence slope in assay [5] was -0.395 (inactive). For the same molecule, the NADPH fluorescence slope in assay [6] was -3.1e-05 (inactive). In addition, in assay [7], the slope was 0.0067 (inactive). Besides, in assay [8], the call was inactive.

Turning to `COc1ccccc1Cn1c2nc3ccccc3nc2c2c(=O)n(CC(C)C)cnc21`, in assay [1], the cell count is 340. Moreover, the inhibition in assay [1] was -7.7% (inactive); in assay [2], -28.2% (inactive); in assay [4], -8.59% (inactive); in assay [9], 6.68% (inactive). Also, in assay [2], the nuclei count was 148%. Moreover, the z-score in assay [3] (setting [10]) was 0.356; in assay [3] (setting [11]) it was -0.852; in assay [3] (setting [12]), -0.477. In addition, the fluorescence slope in assay [5] was -0.425 (inactive). In assay [6], the NADPH fluorescence slope was -0.000144 (inactive). Further, in assay [7], the slope was 0.00898 (inactive). Besides, the molecule was called inactive in [8].

Take `COCCCNc1nc2c(c(=O)n(C)c(=O)n2C)n1Cc1cccc(OC)c1`: the cell count in [1] turned out to be 434. Further, the inhibition in assay [1] is -9.7% (inactive); in assay [2], -93.1% (inactive); in assay [4] it was 4.37% (inactive); in assay [9], -3.39% (inactive). The nuclei count in [2] turned out to be 190%. For the same molecule, the z-score in assay [3] (setting [10]) was 2.25; in [3] (setting [11]), -1.46; in assay [3] (setting [12]), -1.41. Besides, in assay [5], the fluorescence slope is -0.325 (inactive). In addition, in [6], the NADPH fluorescence slope was 1.1e-05 (inactive). The slope in assay [7] was 0.00428 (inactive). For the same molecule, in assay [8], the outcome was inactive.

In the case of `CCOC(=O)c1[nH]c2cc3c(cc2c1NC(=O)CN1CCc2ccccc2C1)OCO3`, in assay [1], the cell count was found to be 523. Further, the inhibition in [1] was 0.1% (inactive); in assay [2], -11.1% (inactive); in assay [4] it was -1.75% (inactive); in [9] it was 25.5% (inactive). Further, in assay [2], the nuclei count stood at 104%. Besides, the z-score in assay [3] (setting [10]) was -0.283; in [3] (setting [11]), -0.223; in assay [3] (setting [12]) it was -0.654. Also, the fluorescence slope in [5] is -0.248 (inactive). Also, in [6], the NADPH fluorescence slope is -1e-07 (inactive). The slope in assay [7] is 0.00381 (inactive). Further, the call in assay [8] was inactive.

As to `COc1ccc(C2CC(C(F)(F)F)n3ncc(C(=O)Nc4cccc(O)c4)c3N2)cc1OC` (centres undefined), the cell count in assay [1] stood at 494. Further, the inhibition in assay [1] was -6.1% (inactive); in [2], -14.4% (inactive); in assay [4], 1.75% (inactive); in assay [9], -4.48% (inactive). This molecule gave a nuclei count in [2] of 119%. Further, the z-score in assay [3] (setting [10]) is -0.0495; in [3] (setting [11]), 0.084; in assay [3] (setting [12]), -0.887. Further, in [5], the fluorescence slope was -0.483 (inactive). For the same molecule, in [6], the NADPH fluorescence slope is -0.00017 (inactive). In assay [7], the slope is 0.0043 (inactive). For the same molecule, the outcome in assay [8] was “active; weak signal in gallbladder and intestine”.

For the molecule `Cc1c(Cl)c(C(F)(F)F)nn1CC(=O)N1CCSCC1`, in [1], the cell count was 511. In addition, the inhibition in assay [1] was -3.6% (inactive); in assay [2], -110% (inactive); in assay [4], -9.7% (inactive); in assay [9] it was -2.53% (inactive). For the same molecule, in assay [2], the nuclei count was 152%. Moreover, the z-score in assay [3] (setting [10]) was -0.563; in assay [3] (setting [11]), -0.304; in assay [3] (setting [12]), 1.29. For the same molecule, in [5], the fluorescence slope was -0.555 (inactive). Moreover, in [6], the NADPH fluorescence slope is -4.7e-05 (inactive). Moreover, the slope in [7] was 0.00531 (inactive). Also, in [8], the result was inactive.

Source of the values: PubChem BioAssay.
